Laboratory results as given in ChEMBL document CHEMBL4330096, “Discovery of potent and selective 5-azaindazole inhibitors of leucine-rich repeat kinase 2 (LRRK2) - Part 1” (Bioorg Med Chem Lett, 2019).

How the values were obtained:
[1] = molecular target: Leucine-rich repeat serine/threonine-protein kinase 2 (Homo sapiens, UniProt Q5S007, G2019S); experiment: Inhibition of recombinant human GST-tagged LRRK2 G2019S mutant catalytic domain (970 to 2527 residues) expressed in baculovirus expression system by radiometric assay
Leucine-rich repeat serine/threonine-protein kinase 2, sequence (Q5S007 whole entry G2019S, the tested form may be a part): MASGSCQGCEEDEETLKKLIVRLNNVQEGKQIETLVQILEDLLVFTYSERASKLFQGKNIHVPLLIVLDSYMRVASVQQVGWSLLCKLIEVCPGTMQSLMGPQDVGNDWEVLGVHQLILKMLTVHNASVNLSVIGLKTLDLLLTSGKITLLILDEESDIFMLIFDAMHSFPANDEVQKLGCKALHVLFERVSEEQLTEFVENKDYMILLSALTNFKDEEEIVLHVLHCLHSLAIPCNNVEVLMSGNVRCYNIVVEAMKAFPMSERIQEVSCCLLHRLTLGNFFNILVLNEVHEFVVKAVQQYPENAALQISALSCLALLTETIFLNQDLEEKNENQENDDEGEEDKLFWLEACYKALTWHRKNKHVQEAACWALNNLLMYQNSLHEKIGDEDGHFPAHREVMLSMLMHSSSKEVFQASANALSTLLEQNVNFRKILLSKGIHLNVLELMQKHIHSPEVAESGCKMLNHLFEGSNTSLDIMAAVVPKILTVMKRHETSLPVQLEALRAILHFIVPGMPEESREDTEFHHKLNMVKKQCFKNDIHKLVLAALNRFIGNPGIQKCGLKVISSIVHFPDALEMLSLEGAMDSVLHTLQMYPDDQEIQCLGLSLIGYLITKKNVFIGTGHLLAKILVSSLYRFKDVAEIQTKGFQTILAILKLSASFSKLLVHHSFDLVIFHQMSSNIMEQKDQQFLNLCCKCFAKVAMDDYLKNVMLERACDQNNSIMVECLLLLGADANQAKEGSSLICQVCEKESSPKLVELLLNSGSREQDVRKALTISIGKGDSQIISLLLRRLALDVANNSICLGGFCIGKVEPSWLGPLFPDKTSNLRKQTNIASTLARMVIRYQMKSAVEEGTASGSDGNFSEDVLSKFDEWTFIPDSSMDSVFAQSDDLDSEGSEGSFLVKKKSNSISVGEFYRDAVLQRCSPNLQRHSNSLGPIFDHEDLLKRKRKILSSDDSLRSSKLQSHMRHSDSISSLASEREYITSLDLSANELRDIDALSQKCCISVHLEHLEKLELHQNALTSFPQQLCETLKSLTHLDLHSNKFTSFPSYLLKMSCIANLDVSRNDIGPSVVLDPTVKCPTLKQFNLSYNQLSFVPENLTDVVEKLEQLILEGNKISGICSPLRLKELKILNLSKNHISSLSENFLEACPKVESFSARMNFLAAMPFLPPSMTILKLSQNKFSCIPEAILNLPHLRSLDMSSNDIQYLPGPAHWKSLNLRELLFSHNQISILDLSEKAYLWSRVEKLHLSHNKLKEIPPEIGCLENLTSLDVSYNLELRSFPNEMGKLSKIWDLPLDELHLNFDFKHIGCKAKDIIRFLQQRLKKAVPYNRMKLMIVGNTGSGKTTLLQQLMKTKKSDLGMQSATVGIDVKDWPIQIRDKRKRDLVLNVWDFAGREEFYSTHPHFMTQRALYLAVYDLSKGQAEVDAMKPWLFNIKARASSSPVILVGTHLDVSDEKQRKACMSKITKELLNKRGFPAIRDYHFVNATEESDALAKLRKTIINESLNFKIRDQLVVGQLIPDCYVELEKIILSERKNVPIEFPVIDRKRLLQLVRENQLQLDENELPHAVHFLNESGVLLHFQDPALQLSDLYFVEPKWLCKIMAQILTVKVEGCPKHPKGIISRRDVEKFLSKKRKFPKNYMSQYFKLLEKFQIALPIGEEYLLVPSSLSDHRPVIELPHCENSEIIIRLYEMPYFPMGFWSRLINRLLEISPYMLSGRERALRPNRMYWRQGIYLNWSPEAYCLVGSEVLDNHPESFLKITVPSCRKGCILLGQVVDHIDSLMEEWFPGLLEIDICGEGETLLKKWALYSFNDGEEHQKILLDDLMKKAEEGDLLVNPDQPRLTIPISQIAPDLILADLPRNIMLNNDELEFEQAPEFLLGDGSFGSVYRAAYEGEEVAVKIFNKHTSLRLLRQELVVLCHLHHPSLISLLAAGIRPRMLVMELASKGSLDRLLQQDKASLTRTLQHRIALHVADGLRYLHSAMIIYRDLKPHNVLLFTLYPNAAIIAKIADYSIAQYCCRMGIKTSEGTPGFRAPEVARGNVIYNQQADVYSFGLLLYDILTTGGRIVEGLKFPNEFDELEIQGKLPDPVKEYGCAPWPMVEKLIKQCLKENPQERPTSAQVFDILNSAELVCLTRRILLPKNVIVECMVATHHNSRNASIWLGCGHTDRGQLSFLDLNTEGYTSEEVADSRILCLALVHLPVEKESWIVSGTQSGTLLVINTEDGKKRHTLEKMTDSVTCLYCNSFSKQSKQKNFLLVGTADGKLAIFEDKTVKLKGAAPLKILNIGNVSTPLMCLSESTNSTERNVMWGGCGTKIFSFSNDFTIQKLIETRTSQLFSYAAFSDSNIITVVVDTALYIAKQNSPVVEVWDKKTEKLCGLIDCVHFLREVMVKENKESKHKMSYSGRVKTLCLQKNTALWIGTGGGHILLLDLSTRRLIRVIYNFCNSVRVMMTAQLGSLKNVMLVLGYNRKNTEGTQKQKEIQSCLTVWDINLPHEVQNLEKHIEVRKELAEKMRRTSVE

[2] = Stability in human liver microsomes assessed as compound turnover rate measured after 40 mins; format: ADME, Microsome; conditions: read-out: Drug metabolism
How it was run: (§1)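 In vitro incubation of compound with liver microsomes: human (HLM) for 40 min, mouse (MLM) for 30 min. Reported as % turnover of parent compound.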

[3] = Stability in mouse liver microsomes assessed as compound turnover rate measured after 30 mins; format: ADME, Microsome; conditions: read-out: Drug metabolism; how it was run: as §1
[4] = Ratio of drug level in mouse brain to plasma; conditions: read-out: BPR
How it was run: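 Mice; ratio based on total (not unbound) compound concentrations in brain versus plasma.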

[5] = Lipophilicity, log D of the compound at pH 7.4; format: physicochemical; conditions: buffer

SMILES | IC50 [1] [nM] | metabolised at 40 min [2] [%] | metabolised at 0.5 h [3] [%] | Kp [4] | logD [5]
CC(C)Cn1cc(-c2n[nH]c3ccnc(OC4CCOCC4)c23)cn1 | 15 | – | – | – | –
Cc1n[nH]c2cncc(NC3CCCCC3)c12 | 770 | – | – | – | –
CC(C)Cn1cc(-c2n[nH]c3ccnc(NC4CCOCC4)c23)cn1 | 410 | – | – | – | –
CC[C@H](C)Nc1nccc2[nH]nc(C)c12 | 300 | 6 | 9 | – | –
Cc1nn(C)c2ccnc(NC3CCCCC3)c12 | > 10000 | – | – | – | –
Cc1n[nH]c2ccnc(NCc3ccc(Cl)cc3)c12 | 4900 | – | – | – | –
Cc1n[nH]c2ccnc(NC3CCC3)c12 | 530 | – | – | – | –
Cc1n[nH]c2ccnc(Nc3ccc(Cl)cc3)c12 | 390 | – | – | – | –
Cc1n[nH]c2ccnc(OC3CCCC3)c12 | 86 | 31 | 42 | – | –
Cc1n[nH]c2ccnc(Nc3cccnc3)c12 | > 10000 | – | – | – | –
Cc1n[nH]c2ccnc(OC(C)C)c12 | 68 | 2 | 24 | – | –
Cc1n[nH]c2ccnc(NC3CCOCC3)c12 | 190 | 0 | 4 | 1.6 | 1.2
CC(C)n1cc(-c2n[nH]c3ccnc(OC4CCCCC4)c23)cn1 | 2 | 36 | 66 | – | 3.7
Cc1n[nH]c2ccnc(NC3CC3)c12 | 4700 | – | – | – | –
c1cc2[nH]nc(-c3cnn(C4CCCC4)c3)c2c(NC2CCOCC2)n1 | 170 | – | – | – | –
Cc1n[nH]c2ccnc(NCC3CC3)c12 | 2400 | – | – | – | –

SMILES | IC50 [1] [nM] | metabolised at 40 min [2] [%] | metabolised at 0.5 h [3] [%] | Kp [4] | logD [5]
Cc1n[nH]c2ccnc(O[C@@H]3CCOC3)c12 | 250 | 0 | 13 | – | –
Cc1n[nH]c2ccnc(N(C)C3CCCCC3)c12 | 1600 | – | – | – | –
Cn1cc(-c2n[nH]c3ccnc(NC4CCCCC4)c23)cn1 | 130 | 21 | 19 | – | 2.7
Cc1n[nH]c2ccnc(N3CCOCC3)c12 | 3000 | – | – | – | –
CCOc1nccc2[nH]nc(C)c12 | 440 | – | – | – | –
c1cc(-c2n[nH]c3ccnc(NC4CCOCC4)c23)cc(N2CCOCC2)n1 | – | 17 | 11 | – | –
Cc1noc2ccnc(NC3CCCCC3)c12 | > 10000 | – | – | – | –
Cc1n[nH]c2ccnc(OC3CCN(C)CC3)c12 | 1900 | – | – | – | –
CC(C)n1cc(-c2n[nH]c3ccnc(NC4CCCCC4)c23)cn1 | 110 | 23 | 43 | – | 3.2
Cc1n[nH]c2ccnc(OC3CCC3)c12 | 170 | 22 | 41 | – | –
Cc1n[nH]c2ccnc(NC3CCCC3)c12 | 410 | 2 | 10 | – | –
c1cc2[nH]nc(-c3cnn(C4CCCC4)c3)c2c(OC2CCOCC2)n1 | 4 | – | – | – | –
Cc1n[nH]c2ccnc(NC(C)C)c12 | 880 | – | – | – | –
Cc1n[nH]c2ccnc(Nc3cnn(C)c3)c12 | 830 | – | – | – | –
Cc1ccc(Nc2nccc3[nH]nc(C)c23)cc1 | 97 | 13 | 28 | – | –
Cc1c[nH]c2ccnc(NC3CCCCC3)c12 | > 10000 | – | – | – | –
